Series [1] concerns the target T1, Cytochrome P450 1B1 (Homo sapiens, UniProt Q16678).
T1 sequence (Q16678 whole entry): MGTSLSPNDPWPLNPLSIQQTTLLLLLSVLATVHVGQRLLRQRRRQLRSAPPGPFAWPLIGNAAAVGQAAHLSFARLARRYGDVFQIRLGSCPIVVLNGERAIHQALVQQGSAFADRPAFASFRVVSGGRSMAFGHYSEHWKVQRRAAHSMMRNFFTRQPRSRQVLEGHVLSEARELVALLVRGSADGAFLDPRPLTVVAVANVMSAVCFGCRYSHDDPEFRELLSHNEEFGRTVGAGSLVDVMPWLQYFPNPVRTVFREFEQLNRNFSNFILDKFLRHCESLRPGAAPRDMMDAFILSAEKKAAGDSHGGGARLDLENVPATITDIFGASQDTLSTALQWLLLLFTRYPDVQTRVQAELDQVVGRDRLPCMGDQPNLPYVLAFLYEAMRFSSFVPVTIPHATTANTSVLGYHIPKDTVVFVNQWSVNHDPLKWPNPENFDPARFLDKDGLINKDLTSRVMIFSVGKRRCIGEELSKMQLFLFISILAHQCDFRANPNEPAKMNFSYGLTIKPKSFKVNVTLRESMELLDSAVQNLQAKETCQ
Put plainly: Inhibition of CYP1B1 in human A2780cis cells assessed as potentiation of cisplatin-induced cytotoxicity at 2 times CYP1B1 inhibitory IC50 by MTT assay. Format: cell-based.

Series [2] is described as follows: Solubility of the compound in pH 7.4 PBS buffer. Type of series: physicochemical.
Series [3] can be described thus: Solubility of the compound in pH 1.2 simulated gastric fluid. Type of series: physicochemical.
A short description of series [4]: Solubility of the compound in pH 6.8 simulated intestinal fluid. Format: physicochemical.
Series [5] addresses T1, Cytochrome P450 1B1. Put plainly: Inhibition of human liver CYP1B1 expressed in HEK293 cells using 7-ethoxyresorufin as substrate preincubated for 30 mins followed by substrate addition measured after 60 mins by fluorescence assay. Type of series: cell-based. A digest of the protocol:
(§1)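 HEK293 cells adapted to suspension were lipid-transfected with pCDM/hCYP1B1, used 24–48 h later and resuspended at 4×10^6/mL. Wells of 100–200×10^3 cells, in triplicate, were preincubated with compound (1 nM–30 µM) for 30 min at 37 °C, 8% CO2. Substrate followed: 7-ER at 5 µM or CEC. Fluorescence was read over 60 min and IC50 obtained by sigmoidal fit.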

Series [6] has as its target T1, Cytochrome P450 1B1. The series can be described thus: Inhibition of human liver CYP1B1 expressed in HEK293 cells using CEC as substrate preincubated for 30 mins followed by substrate addition measured after 60 mins by fluorescence assay. Type of series: cell-based. A digest of the protocol: as §1
Series [7] addresses T1, Cytochrome P450 1B1. The series can be described thus: Inhibition of human liver CYP1B1 expressed in Saccharomyces cerevisiae YY7 cells using 7-ethoxyresorufin as substrate after 10 mins by fluorescence assay. Type of series: cell-based. Put shortly: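 Live S. cerevisiae YY7 carrying human CYP1B1 was grown in YP-galactose. Cells were harvested 16–20 h after induction, washed in TE (pH 7.4) and diluted 1:10.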

Series [8] addresses T1, Cytochrome P450 1B1. Put plainly: Inhibition of human liver CYP1B1 expressed in Saccharomyces cerevisiae YY7 microsomal membranes using 7-ethoxyresorufin as substrate after 10 mins by fluorescence assay. A digest of the protocol:
(§2)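 Yeast microsomes (YY7 strain carrying human reductase) held 0.5 pmol CYP with an NADP+/glucose-6-phosphate/G6PDH regenerating system in KPi. Fluorogenic substrate per isoform: 7-ER, CEC, EOMCC or DBF. Six serial 1:20 dilutions were tested, DMSO ≤0.5%. Reactions ran 10 min at 37 °C and were stopped with Tris-acetonitrile. Endpoint fluorescence (530/590 nm for resorufin) was fitted by 4-parameter sigmoid. Triplicate, ≥3 experiments.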

The target in the next series is T2, Cytochrome P450 1A1 (Homo sapiens, UniProt P04798).
T2 sequence (P04798 whole entry): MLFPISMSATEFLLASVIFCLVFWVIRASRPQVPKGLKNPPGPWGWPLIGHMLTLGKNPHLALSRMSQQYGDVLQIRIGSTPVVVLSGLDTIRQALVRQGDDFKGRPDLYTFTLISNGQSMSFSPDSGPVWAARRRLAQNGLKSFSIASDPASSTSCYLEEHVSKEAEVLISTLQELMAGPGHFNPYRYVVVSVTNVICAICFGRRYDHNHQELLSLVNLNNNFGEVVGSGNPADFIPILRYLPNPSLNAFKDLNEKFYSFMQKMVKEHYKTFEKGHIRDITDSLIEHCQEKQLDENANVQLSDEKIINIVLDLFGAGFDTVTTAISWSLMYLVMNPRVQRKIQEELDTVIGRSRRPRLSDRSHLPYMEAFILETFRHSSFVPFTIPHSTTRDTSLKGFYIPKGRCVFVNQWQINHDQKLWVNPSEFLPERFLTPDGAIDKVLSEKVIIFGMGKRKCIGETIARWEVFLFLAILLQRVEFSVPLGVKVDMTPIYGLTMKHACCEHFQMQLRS
The series can be described thus: Inhibition of human liver CYP1A1 expressed in Saccharomyces cerevisiae YY7 microsomal membranes using 7-ethoxyresorufin as substrate after 10 mins by fluorescence assay. Type of series: ADME, Microsomal Membrane. A digest of the protocol:
as §2

The next series concerns the target T3, Cytochrome P450 1A2 (Homo sapiens, UniProt P05177).
T3 sequence (P05177 whole entry): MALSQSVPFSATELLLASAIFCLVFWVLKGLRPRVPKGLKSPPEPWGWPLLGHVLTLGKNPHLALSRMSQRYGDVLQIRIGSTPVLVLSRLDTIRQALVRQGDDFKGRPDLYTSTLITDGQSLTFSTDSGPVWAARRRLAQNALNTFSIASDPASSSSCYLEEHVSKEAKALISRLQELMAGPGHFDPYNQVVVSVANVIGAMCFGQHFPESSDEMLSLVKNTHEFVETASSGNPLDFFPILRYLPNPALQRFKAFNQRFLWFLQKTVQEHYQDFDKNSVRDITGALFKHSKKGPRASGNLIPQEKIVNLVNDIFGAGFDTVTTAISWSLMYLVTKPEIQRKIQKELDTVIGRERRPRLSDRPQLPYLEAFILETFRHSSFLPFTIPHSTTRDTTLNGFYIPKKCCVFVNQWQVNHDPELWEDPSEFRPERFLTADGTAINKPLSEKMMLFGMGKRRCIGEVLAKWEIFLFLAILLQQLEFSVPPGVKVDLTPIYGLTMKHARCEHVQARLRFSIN
The series can be described thus: Inhibition of human liver CYP1A2 expressed in Saccharomyces cerevisiae YY7 microsomal membranes using CEC as substrate after 10 mins by fluorescence assay. Format: ADME, Microsomal Membrane. A digest of the protocol: as §2

The next series deals with Cytochrome P450 3A4 (Homo sapiens, UniProt P08684). The series can be described thus: Inhibition of human liver CYP3A4 expressed in Saccharomyces cerevisiae YY7 microsomal membranes using DBF as substrate after 10 mins by fluorescence assay. Format: ADME, Microsomal Membrane.
In another series the target is Cytochrome P450 2D6 (Homo sapiens, UniProt P10635). The series can be described thus: Inhibition of human liver CYP2D6 expressed in Saccharomyces cerevisiae YY7 microsomal membranes using EOMCC as substrate after 10 mins by fluorescence assay. Format: ADME, Microsomal Membrane. Put shortly: as §2
Another series deals with Cytochrome P450 2C9 (Homo sapiens, UniProt P11712). The series can be described thus: Inhibition of human liver CYP2C9 expressed in Saccharomyces cerevisiae YY7 microsomal membranes using DBF as substrate after 10 mins by fluorescence assay. Type of series: ADME, Microsomal Membrane.
The target in another series is Cytochrome P450 2C19 (Homo sapiens, UniProt P33261). The series can be described thus: Inhibition of human liver CYP2C19 expressed in Saccharomyces cerevisiae YY7 microsomal membranes using DBF as substrate after 10 mins by fluorescence assay. Format: ADME, Microsomal Membrane.
The target of series [9] is T1, Cytochrome P450 1B1. The series can be described thus: Inhibition of human liver CYP1B1 expressed in Saccharomyces cerevisiae YY7 microsomal membranes at 5 to 10 uM using 7-ethoxyresorufin as substrate after 10 mins by fluorescence assay. A digest of the protocol:
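Single-concentration screen on CYP1B1 yeast microsomes at 5 µM (10 µM per methods), with 7-ER under the regenerating-system endpoint format: 10 min at 37 °C. Percentage inhibition versus a DMSO control; each compound tested twice.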

For the next series, the target named is T4, CYP1B1 (Homo sapiens, UniProt Q16678).
T4 sequence (Q16678 whole entry): T1 sequence (Q16678 whole entry)
Put plainly: Inhibition of human liver CYP1B1 expressed in Saccharomyces cerevisiae YY7 microsomal membranes at 1 uM using 7-ethoxyresorufin as substrate after 10 mins by fluorescence assay relative to control. Particulars: probe 7-ethoxyresorufin; call rule not given here.

≈ marks a conversion by molar mass, not a printed value. Bounds are passed on as bounds.

For orientation: solubility means how much of the substance goes into solution per volume. For orientation: IC50 means the concentration that inhibits the measured activity by half. A higher IC50 goes with lower potency. In general, inhibition refers to the percentage by which the read-out fell short of the control. The low end stands for a weak effect, the high end for a strong effect.

Cytochrome P450 2C9, sequence (P11712 whole entry): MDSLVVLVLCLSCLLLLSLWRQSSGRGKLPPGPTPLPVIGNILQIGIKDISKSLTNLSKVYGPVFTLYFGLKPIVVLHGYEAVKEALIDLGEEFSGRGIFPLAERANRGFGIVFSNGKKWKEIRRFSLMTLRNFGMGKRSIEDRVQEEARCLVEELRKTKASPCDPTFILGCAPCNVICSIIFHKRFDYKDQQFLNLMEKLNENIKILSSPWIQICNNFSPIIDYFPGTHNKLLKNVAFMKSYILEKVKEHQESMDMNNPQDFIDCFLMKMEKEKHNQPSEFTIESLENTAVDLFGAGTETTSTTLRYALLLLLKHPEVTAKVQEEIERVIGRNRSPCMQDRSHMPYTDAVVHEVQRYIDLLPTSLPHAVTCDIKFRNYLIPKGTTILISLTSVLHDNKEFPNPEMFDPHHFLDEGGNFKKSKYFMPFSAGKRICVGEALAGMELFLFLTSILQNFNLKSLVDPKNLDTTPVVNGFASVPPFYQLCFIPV
Cytochrome P450 2C19, sequence (P33261 whole entry): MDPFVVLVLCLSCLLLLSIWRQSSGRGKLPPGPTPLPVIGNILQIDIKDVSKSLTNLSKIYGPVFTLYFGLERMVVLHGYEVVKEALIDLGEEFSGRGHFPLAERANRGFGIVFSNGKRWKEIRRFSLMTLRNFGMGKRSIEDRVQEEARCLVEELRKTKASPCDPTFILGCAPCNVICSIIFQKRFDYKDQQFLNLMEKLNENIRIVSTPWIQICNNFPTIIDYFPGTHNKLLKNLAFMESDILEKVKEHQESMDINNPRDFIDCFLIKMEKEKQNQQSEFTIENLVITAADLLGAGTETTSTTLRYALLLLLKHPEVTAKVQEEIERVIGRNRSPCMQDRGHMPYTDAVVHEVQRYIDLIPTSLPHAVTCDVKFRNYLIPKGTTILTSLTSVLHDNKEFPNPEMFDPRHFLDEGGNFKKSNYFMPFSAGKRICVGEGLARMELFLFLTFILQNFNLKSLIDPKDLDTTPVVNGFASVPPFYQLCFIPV
Cytochrome P450 3A4, sequence (P08684 whole entry): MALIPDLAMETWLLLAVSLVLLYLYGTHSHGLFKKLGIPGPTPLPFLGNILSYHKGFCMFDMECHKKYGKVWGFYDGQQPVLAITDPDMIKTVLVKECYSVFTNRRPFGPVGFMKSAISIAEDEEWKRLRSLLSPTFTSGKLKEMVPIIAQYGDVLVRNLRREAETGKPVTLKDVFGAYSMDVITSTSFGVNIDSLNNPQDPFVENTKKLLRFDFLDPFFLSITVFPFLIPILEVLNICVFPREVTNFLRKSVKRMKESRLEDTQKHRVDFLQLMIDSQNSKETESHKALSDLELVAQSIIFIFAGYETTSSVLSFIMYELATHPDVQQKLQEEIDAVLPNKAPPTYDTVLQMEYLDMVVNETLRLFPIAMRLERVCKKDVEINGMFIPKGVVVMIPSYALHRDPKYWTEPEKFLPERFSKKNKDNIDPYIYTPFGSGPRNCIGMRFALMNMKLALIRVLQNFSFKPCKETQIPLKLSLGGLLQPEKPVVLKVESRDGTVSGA
Cytochrome P450 2D6, sequence (P10635 whole entry): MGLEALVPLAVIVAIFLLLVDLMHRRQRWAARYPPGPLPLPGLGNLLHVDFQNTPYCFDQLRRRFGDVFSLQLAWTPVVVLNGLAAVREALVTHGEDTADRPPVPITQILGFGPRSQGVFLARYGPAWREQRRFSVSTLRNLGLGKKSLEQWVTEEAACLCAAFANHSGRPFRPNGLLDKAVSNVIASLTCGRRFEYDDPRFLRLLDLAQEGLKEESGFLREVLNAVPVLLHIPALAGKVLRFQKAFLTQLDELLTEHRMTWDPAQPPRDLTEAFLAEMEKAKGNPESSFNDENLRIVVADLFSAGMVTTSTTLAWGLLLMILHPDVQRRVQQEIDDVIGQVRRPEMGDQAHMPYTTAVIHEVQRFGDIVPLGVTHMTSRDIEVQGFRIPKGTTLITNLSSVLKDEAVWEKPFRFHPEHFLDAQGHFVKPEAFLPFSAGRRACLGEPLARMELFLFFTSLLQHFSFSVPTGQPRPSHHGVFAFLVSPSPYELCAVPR

Regarding `O=C(/C=C/c1ccc2ccccc2c1)c1cccnc1`, the “inhibition (INH)” value on Cytochrome P450 1B1 [1] was “Not Active”; against Cytochrome P450 1B1 [9], “Active”. The solubility in [2] was 14.5 µg/mL (≈ 56 µM); in [3] it was 68.6 µg/mL (≈ 264 µM); in series [4], 0.45 µg/mL (≈ 1.74 µM). Further, the IC50 on Cytochrome P450 1B1 [5] amounted to 0.053 µM; against Cytochrome P450 1B1 [6], 0.004 µM; on Cytochrome P450 1B1 [7], 0.064 µM; at Cytochrome P450 1B1 [8] it was 0.01 µM; against Cytochrome P450 1A1, 0.742 µM; on Cytochrome P450 1A2, 1.2 µM. In addition, the IC50 is 18 µM on Cytochrome P450 3A4, 10 µM at Cytochrome P450 2D6, greater than 20 µM at Cytochrome P450 2C9 and greater than 20 µM against Cytochrome P450 2C19.
In the case of `O=c1cc(-c2ccccc2)oc2c1ccc1ccccc12` [ALPHA-NAPHTHOFLAVONE], the solubility in series [2] was 6.85 µg/mL (≈ 25.2 µM); in [3], 6.45 µg/mL (≈ 23.7 µM); in series [4], 0.58 µg/mL (≈ 2.13 µM). Also, the inhibition at 10 min, 1 µM against CYP1B1 is greater than 80%. Besides, the “inhibition (INH)” value against Cytochrome P450 1B1 [9] is reported as “Active”.
In the case of `COc1ccc2cc(C(=O)/C=C/c3cccnc3)ccc2c1`, the figures for the “inhibition (INH)” value on Cytochrome P450 1B1 [1] and against Cytochrome P450 1B1 [9] were “Not Active” and “Active”, respectively. The results for the solubility in series [2], in [3] and in [4] were 20.1 µg/mL (≈ 69.4 µM), 538 µg/mL (≈ 1860 µM) and 0.27 µg/mL (≈ 0.933 µM), respectively. Besides, the IC50 on Cytochrome P450 1B1 [5] came out at 0.008 µM; against Cytochrome P450 1B1 [6], 0.004 µM; against Cytochrome P450 1B1 [7], 0.065 µM; at Cytochrome P450 1B1 [8], 0.009 µM; against Cytochrome P450 1A1, 0.795 µM; against Cytochrome P450 1A2, 1.2 µM. In addition, the IC50 on Cytochrome P450 2D6 was 5 µM; at Cytochrome P450 2C9 it was greater than 20 µM; against Cytochrome P450 2C19 it was greater than 20 µM.
As to `O=C(/C=C/c1cccnc1)c1cccc2ccccc12`, the IC50 against Cytochrome P450 1B1 [8] is 0.023 µM; at Cytochrome P450 1A1, 0.958 µM; against Cytochrome P450 1A2, 0.214 µM; on Cytochrome P450 3A4 it was 6 µM; on Cytochrome P450 2D6 it was 1.3 µM; on Cytochrome P450 2C9, greater than 20 µM. The compound also gave an IC50 on Cytochrome P450 2C19 greater than 20 µM. The “inhibition (INH)” value on Cytochrome P450 1B1 [9] is on record as “Active”.
With `O=C(/C=C/c1cccnc1)c1ccc2ccc3ccccc3c2c1`, the IC50 against Cytochrome P450 1B1 [8] is 0.048 µM; against Cytochrome P450 1A1, 0.122 µM; against Cytochrome P450 1A2 it was 1 µM; against Cytochrome P450 3A4 it was 26 µM; on Cytochrome P450 2D6 it was 12 µM; against Cytochrome P450 2C9 it was greater than 20 µM. The same compound had an IC50 against Cytochrome P450 2C19 greater than 20 µM. The “inhibition (INH)” value at Cytochrome P450 1B1 [9] is on record as “Active”.
Regarding `O=C(/C=C/c1ccc(Cl)c(Cl)c1)c1cccnc1`, the IC50 on Cytochrome P450 1B1 [8] is 0.096 µM; on Cytochrome P450 1A1 it was 2 µM; on Cytochrome P450 1A2, 0.624 µM; at Cytochrome P450 3A4, 15 µM; against Cytochrome P450 2D6, 10.2 µM; at Cytochrome P450 2C9, greater than 20 µM. The IC50 against Cytochrome P450 2C19 was greater than 20 µM. Besides, on Cytochrome P450 1B1 [9], the “inhibition (INH)” value is on record as “Active”.

The record behind these values is ChEMBL document CHEMBL4007432, “Discovery and characterization of novel CYP1B1 inhibitors based on heterocyclic chalcones: Overcoming cisplatin resistance in CYP1B1-overexpressing lines” (Eur J Med Chem, 2017).
